Measured values from paper PMC6069912 (ESMO Open, 2018).
*1 amine or outer side, *2 acyl side, *3 side chain or, on linkers, in order; H or OH if unused. Where a SMILES comes first, the peptide text is derived from it. Side-chain parts run from the residue outwards. [ ]: non-standard residue; d: D form. The star is where a group is joined. Ethylenediamine = C(CN[*:2])N[*:1]; Hyp = O=C(O)[C@@H]1C[C@@H](O)CN1; Phg = N[C@H](C(=O)O)c1ccccc1; CO = O=C([*:1])[*:2]; Bn = c1ccc(C*)cc1

Experiments:
Type in all cases: in vivo, human
[1] = Pharmacokinetics of pasireotide SC in patients, non-compartmental analysis
Summary of the method: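 Patients received the test compound SC at 300–1200 µg tid during the dose-escalation phase. […] was sampled on days 1 and 8 of each of the four dose-escalation cycles and monthly during follow-up. Non-compartmental analysis gave Cmax and Cmin on days 1 and 8 of each cycle, and AUC0–2h at steady state.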

[2] = test system: Ki-67; assay: Ki-67 staining of tumour samples before and during pasireotide; settings: assessed before and during treatment in four patients
[3] = test system: patients with BRAF-WT and NRAS-WT metastatic melanoma; assay: Phase I safety: adverse events
Summary of the method: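 Open-label intrapatient escalation of the test compound SC at 300, 600, 900 and 1200 µg tid over an 8-week dose-escalation phase. At each visit, monitoring covered laboratory tests, ECG, vital signs, physical examination and gall bladder ultrasound, with AEs recorded in the eCRF. AEs of any relationship were tabulated by preferred term and by the dose level at which they started. Safety set: ≥1 dose plus ≥1 post-baseline safety assessment.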

[4] = test system: patient with BRAF-WT and NRAS-WT stage IVc cutaneous melanoma; assay: Individual patient response summary: ascites and weight; settings: patient number 4, after readministration of pasireotide
[5] = test system: IGF-1, IGF-2, IGFBP2, IGFBP3, S100B, MIA; assay: Serum secretion and melanoma response biomarkers over time; settings: patients
Summary of the method: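 Serum S100B, MIA, IGF-1, IGF-2, IGFBP2 and IGFBP3 were followed over time in patients receiving the test compound SC tid (300–1200 µg escalation, optionally followed by 80 mg long-acting IM every 28 days). Results were summarised descriptively.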

[6] = test system: BRAF-WT and NRAS-WT metastatic melanoma; assay: Antitumour activity: tumour response by RECIST 1.0; settings: n=10, two patients, 95% CI 2.5 to 55.6; by CT or MRI and 18-FDG-PET
Summary of the method: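 Patients with measurable RECIST 1.0 disease and ≥1 lesion suitable for 18-FDG-PET SUV measurement received the test compound SC at 300, 600, 900 and 1200 µg tid by intrapatient escalation for ≤8 weeks, optionally followed by 80 mg long-acting IM every 28 days. Investigators assessed response by RECIST 1.0 on CT/MRI on days 57, 113 and 169 and at end of treatment, and by adapted EORTC criteria on 18-FDG-PET on days 29 and 57. Efficacy set: ≥1 dose; 95% CI.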

[7] = dose-escalation phase, AEs started at 300 µg tid SC, safety set n=10
[8] = dose-escalation phase, AEs started at 600 µg tid SC, safety set n=10
[9] = dose-escalation phase, AEs started at 900 µg tid SC, safety set n=10
[10] = dose-escalation phase, AEs started at 1200 µg tid SC, safety set n=10
[11] = dose-escalation phase, all patients (all dose levels), safety set n=10
[12] = overall (dose-escalation phase+follow-up phase), all patients, safety set n=10

NCCCC[C@@H]1NC(=O)[C@@H](Cc2c[nH]c3ccccc23)NC(=O)[C@H](c2ccccc2)NC(=O)[C@@H]2C[C@@H](OC(=O)NCCN)CN2C(=O)[C@H](Cc2ccccc2)NC(=O)[C@H](Cc2ccc(OCc3ccccc3)cc2)NC1=O [pasireotide] (cyclo([Hyp]([CO-Ethylenediamine])[Phg][dW]KY(Bn)F))
2 (20) n (%): Fatigue, AE regardless of study drug relationship [3, 7] | Hyperglycaemia, AE regardless of study drug relationship [3, 7] | Tumour pain, AE regardless of study drug relationship [3, 7] | Nausea, AE regardless of study drug relationship [3, 8] | Chills, AE regardless of study drug relationship [3, 11] | Fatigue, AE regardless of study drug relationship [3, 11] | Hyperglycaemia, AE regardless of study drug relationship [3, 11] | Hypophosphatemia, AE regardless of study drug relationship [3, 11] | Tumour pain, AE regardless of study drug relationship [3, 11] | Chills, AE regardless of study drug relationship [3, 12] | Tumour pain, AE regardless of study drug relationship [3, 12] | Weight decreased, AE regardless of study drug relationship [3, 12]
increased with the increasing dose: AUC0–2h, Cmax and Cmin versus dose ([1]; mean plasma concentration versus time profiles on day 8, 300-1200 µg tid SC)
20%: Incidence of chills (most commonly reported AEs) ([3]; dose-escalation phase, n=10) | Incidence of fatigue (most commonly reported AEs) ([3]; dose-escalation phase, n=10) | Incidence of hyperglycaemia (most commonly reported AEs) ([3]; dose-escalation phase, n=10) | Incidence of hypophosphatemia (most commonly reported AEs) ([3]; dose-escalation phase, n=10) | Incidence of tumour pain (most commonly reported AEs) ([3]; dose-escalation phase, n=10) | Study drug-related AE: fatigue ([3]; dose-escalation phase, n=10) | Study drug-related AE: hyperglycaemia ([3]; dose-escalation phase, n=10) | Incidence of chills (most commonly reported AEs) ([3]; overall safety, n=10) | Incidence of decreased weight (most commonly reported AEs) ([3]; overall safety, n=10) | Incidence of tumour pain (most commonly reported AEs) ([3]; overall safety, n=10) | Study drug-related AE: fatigue ([3]; overall safety, n=10) | Study drug-related AE: hypophosphatemia ([3]; overall safety, n=10) | Study drug-related AE: weight decrease ([3]; overall safety, n=10) | Grade 3 or 4 drug-related AEs ([3]; overall safety, diarrhoea and nausea in one patient, hypophosphatemia in one patient, n=10) | Best overall DCR (stable disease or better) [6]
80%: Study drug-related AEs, patients with any ([3]; overall safety, n=10)
1 (10) n (%): Hypophosphatemia, AE regardless of study drug relationship [3, 7] | Chills, AE regardless of study drug relationship [3, 8] | Diarrhoea, AE regardless of study drug relationship [3, 8] | Hypophosphatemia, AE regardless of study drug relationship [3, 8] | Chills, AE regardless of study drug relationship [3, 9] | Hypophosphatemia, AE regardless of study drug relationship [3, 9] | Nausea, AE regardless of study drug relationship [3, 9]
from 85 kg to 63 kg: Reduction in weight ([4]; ascites)
3 (30) n (%): Nausea, AE regardless of study drug relationship [3, 7] | Fatigue, AE regardless of study drug relationship [3, 12] | Hyperglycaemia, AE regardless of study drug relationship [3, 12] | Hypophosphatemia, AE regardless of study drug relationship [3, 12]
50%: Incidence of diarrhoea (most commonly reported AEs) ([3]; dose-escalation phase, n=10) | Incidence of nausea (most commonly reported AEs) ([3]; dose-escalation phase, n=10) | Study drug-related AE: diarrhoea ([3]; dose-escalation phase, n=10) | Study drug-related AE: nausea ([3]; dose-escalation phase, n=10) | Incidence of diarrhoea (most commonly reported AEs) ([3]; overall safety, n=10) | Incidence of nausea (most commonly reported AEs) ([3]; overall safety, n=10) | Study drug-related AE: diarrhoea ([3]; overall safety, n=10) | Study drug-related AE: nausea ([3]; overall safety, n=10)
safe and well tolerated: Tolerability in patients with BRAF-WT and NRAS-WT melanoma ([3]; authors' overall conclusion)
147%: Accumulation ratio of AUC0–2h ([1]; 300 µg three times a day SC, patients)
30%: Incidence of fatigue (most commonly reported AEs) ([3]; overall safety, n=10) | Incidence of hyperglycaemia (most commonly reported AEs) ([3]; overall safety, n=10) | Incidence of hypophosphatemia (most commonly reported AEs) ([3]; overall safety, n=10) | Study drug-related AE: hyperglycaemia ([3]; overall safety, n=10)
0 n (%): Chills, AE regardless of study drug relationship [3, 7] | Fatigue, AE regardless of study drug relationship [3, 8] | Hyperglycaemia, AE regardless of study drug relationship [3, 8] | Tumour pain, AE regardless of study drug relationship [3, 8] | Diarrhoea, AE regardless of study drug relationship [3, 9] | Fatigue, AE regardless of study drug relationship [3, 9] | Hyperglycaemia, AE regardless of study drug relationship [3, 9] | Tumour pain, AE regardless of study drug relationship [3, 9] | Chills, AE regardless of study drug relationship [3, 10] | Diarrhoea, AE regardless of study drug relationship [3, 10] | Fatigue, AE regardless of study drug relationship [3, 10] | Hyperglycaemia, AE regardless of study drug relationship [3, 10] | Hypophosphatemia, AE regardless of study drug relationship [3, 10] | Nausea, AE regardless of study drug relationship [3, 10] | Tumour pain, AE regardless of study drug relationship [3, 10]
Three of the four: Tumour samples with decreases in Ki-67 staining following treatment [2]
4 (40) n (%): Diarrhoea, AE regardless of study drug relationship [3, 7]
from grade 2 to grade 1: Improvement in ascites [4]
5 (50) n (%): Diarrhoea, AE regardless of study drug relationship [3, 11] | Nausea, AE regardless of study drug relationship [3, 11] | Diarrhoea, AE regardless of study drug relationship [3, 12] | Nausea, AE regardless of study drug relationship [3, 12]
decrease: Serum level of IGF-1 during treatment ([5]; over time) | Serum level of IGF-2 during treatment ([5]; over time) | Serum level of MIA during treatment ([5]; over time) | Serum level of S100B during treatment ([5]; over time) | IGFBP3 levels with time ([5]; serum)
increase: IGFBP2 serum levels with time ([5]; serum)
